Assay results taken from ChEMBL document CHEMBL3097989, “Antimicrobial activity of de novo designed cationic peptides against multi-resistant clinical isolates” (Eur J Med Chem, 2014).

What was measured:
[1] = test system: Klebsiella pneumoniae; assay: Antibacterial activity against Klebsiella pneumoniae M9491 clinical isolate expressing blaMOX gene by microdilution test; assay type: functional
How it was run: (§1)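 MIC by standard broth microdilution following CLSI recommendations, in Mueller Hinton broth supplemented with Ca²⁺ (20-25mg/L) and Mg²⁺ (10-12.5mg/L); peptides tested against a panel of multi-resistant clinical isolates plus ATCC reference strains.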

[2] = test system: Acinetobacter sp.; assay: Antibacterial activity against Acinetobacter sp. M5949 clinical isolate expressing blaOXA-23 and blaOXA-GVI gene by microdilution test; assay type: functional; how it was run: as §1
[3] = test system: Acinetobacter sp.; assay: Antibacterial activity against Acinetobacter sp. M5277 clinical isolate expressing blaPER gene by microdilution test; assay type: functional; how it was run: as §1
[4] = test system: Acinetobacter sp.; assay: Antibacterial activity against Acinetobacter sp. PFAV1 clinical isolate expressing blaOXA-51, blaOXA-58 and blaPER gene by microdilution test; assay type: functional; how it was run: as §1
[5] = test system: Acinetobacter sp.; assay: Antibacterial activity against Acinetobacter sp. M5179 clinical isolate expressing blaOXA-51 gene by microdilution test; assay type: functional; how it was run: as §1
[6] = test system: Acinetobacter sp.; assay: Antibacterial activity against Acinetobacter sp. M5282 clinical isolate expressing blaOXA-51 gene by microdilution test; assay type: functional; how it was run: as §1
[7] = test system: Acinetobacter sp.; assay: Antibacterial activity against Acinetobacter sp. M13523 clinical isolate expressing blaOXA-51 gene by microdilution test; assay type: functional; how it was run: as §1
[8] = test system: Pseudomonas aeruginosa; assay: Antibacterial activity against Pseudomonas aeruginosa M7712 clinical isolate expressing blaSPM gene by microdilution test; assay type: functional
How it was run: (§2)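 MIC by standard broth microdilution following CLSI recommendations, in Mueller Hinton broth supplemented with Ca²⁺ (20-25 mg/L) and Mg²⁺ (10-12.5 mg/L); ATCC reference strains included in the panel.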

[9] = test system: Pseudomonas aeruginosa; assay: Antibacterial activity against Pseudomonas aeruginosa M7525 clinical isolate expressing blaSPM gene by microdilution test; assay type: functional; how it was run: as §2
[10] = test system: Pseudomonas aeruginosa; assay: Antibacterial activity against Pseudomonas aeruginosa M5200 clinical isolate expressing blaVIM and blaGES-1 gene by microdilution test; assay type: functional; how it was run: as §2
[11] = test system: Pseudomonas aeruginosa; assay: Antibacterial activity against Pseudomonas aeruginosa M7723 clinical isolate expressing blaKPC-2 gene by microdilution test; assay type: functional; how it was run: as §2
[12] = test system: Pseudomonas aeruginosa; assay: Antibacterial activity against Pseudomonas aeruginosa M13513 clinical isolate expressing blaKPC-2 gene by microdilution test; assay type: functional; how it was run: as §1
[13] = test system: Pseudomonas aeruginosa; assay: Antibacterial activity against Pseudomonas aeruginosa PCOS12 by microdilution test; assay type: functional; how it was run: as §2
[14] = Toxicity in human RBC assessed as hemolytic activity relative to control; assay type: cell-based, Erythrocyte; conditions: red blood cells (RBC), read-out: Activity
How it was run: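 Heparinized human whole blood diluted 3x in PBS and centrifuged 10 min at 1500 rpm, repeated three times. Cells resuspended to 10% (v/v), then diluted to about 0.5% (v/v). Peptides added at various concentrations for 30 min at 37 °C. Supernatant absorbance read at 550 nm. Lysis calculated against buffer (0%) and water (100%). Readings taken in triplicate and averaged.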

[15] = test system: Enterococcus faecium; assay: Antibacterial activity against Enterococcus faecium M2664 clinical isolate expressing vanA gene by microdilution test; assay type: functional; how it was run: as §1
[16] = test system: Enterococcus faecium; assay: Antibacterial activity against Enterococcus faecium M2304 clinical isolate expressing vanA gene by microdilution test; assay type: functional; how it was run: as §1
[17] = test system: Enterococcus faecium; assay: Antibacterial activity against Enterococcus faecium M2481 clinical isolate expressing vanB gene by microdilution test; assay type: functional; how it was run: as §1
[18] = test system: Enterococcus faecium; assay: Antibacterial activity against Enterococcus faecium M2619 clinical isolate expressing vanB gene by microdilution test; assay type: functional; how it was run: as §1
[19] = test system: Enterococcus faecalis; assay: Antibacterial activity against Enterococcus faecalis M6983 clinical isolate expressing vanA gene by microdilution test; assay type: functional; how it was run: as §1
[20] = test system: Enterococcus faecalis; assay: Antibacterial activity against Enterococcus faecalis M6383 clinical isolate expressing vanA gene by microdilution test; assay type: functional; how it was run: as §1
[21] = test system: Enterococcus faecalis; assay: Antibacterial activity against Enterococcus faecalis M4992 clinical isolate expressing vanA gene by microdilution test; assay type: functional; how it was run: as §1
[22] = test system: Enterococcus faecalis; assay: Antibacterial activity against Enterococcus faecalis M6534 clinical isolate expressing vanB gene by microdilution test; assay type: functional; how it was run: as §1
[23] = test system: Enterococcus faecalis; assay: Antibacterial activity against Enterococcus faecalis M4899 clinical isolate expressing vanB gene by microdilution test; assay type: functional; how it was run: as §1
[24] = test system: Enterococcus faecalis; assay: Antibacterial activity against Enterococcus faecalis ATCC 51299 clinical isolate expressing vanB gene by microdilution test; assay type: functional; how it was run: as §1
[25] = test system: Staphylococcus cohnii; assay: Antibacterial activity against Staphylococcus cohnii M6767 clinical isolate expressing mecA gene by microdilution test; assay type: functional; how it was run: as §2
[26] = test system: Staphylococcus hominis; assay: Antibacterial activity against Staphylococcus hominis M2967 clinical isolate expressing mecA gene by microdilution test; assay type: functional; how it was run: as §2
[27] = test system: Staphylococcus haemolyticus; assay: Antibacterial activity against Staphylococcus haemolyticus M3014 by microdilution test; assay type: functional; how it was run: as §2
[28] = test system: Staphylococcus haemolyticus; assay: Antibacterial activity against Staphylococcus haemolyticus M2976 clinical isolate expressing mecA gene by microdilution test; assay type: functional; how it was run: as §2
[29] = test system: Staphylococcus saprophyticus; assay: Antibacterial activity against Staphylococcus saprophyticus M2981 clinical isolate expressing mecA gene by microdilution test; assay type: functional; how it was run: as §2
[30] = test system: Staphylococcus saprophyticus; assay: Antibacterial activity against Staphylococcus saprophyticus M4070 clinical isolate expressing mecA gene by microdilution test; assay type: functional; how it was run: as §2
[31] = test system: Staphylococcus epidermidis; assay: Antibacterial activity against Staphylococcus epidermidis M2919 clinical isolate expressing mecA gene by microdilution test; assay type: functional; how it was run: as §2
[32] = test system: Staphylococcus epidermidis; assay: Antibacterial activity against Staphylococcus epidermidis M2931 by microdilution test; assay type: functional; how it was run: as §2
[33] = test system: Staphylococcus epidermidis; assay: Antibacterial activity against Staphylococcus epidermidis M2923 by microdilution test; assay type: functional; how it was run: as §2
[34] = test system: Staphylococcus aureus; assay: Antibacterial activity against Staphylococcus aureus M6784 clinical isolate expressing mecA gene by microdilution test; assay type: functional; how it was run: as §2
[35] = test system: Staphylococcus aureus; assay: Antibacterial activity against Staphylococcus aureus M4046 clinical isolate expressing mecA gene by microdilution test; assay type: functional; how it was run: as §2
[36] = test system: Staphylococcus aureus; assay: Antibacterial activity against Staphylococcus aureus M2832 clinical isolate expressing mecA gene by microdilution test; assay type: functional; how it was run: as §2
[37] = test system: Staphylococcus aureus; assay: Antibacterial activity against Staphylococcus aureus M6794 clinical isolate expressing mecA gene by microdilution test; assay type: functional; how it was run: as §2
[38] = test system: Staphylococcus aureus; assay: Antibacterial activity against Staphylococcus aureus P204 clinical isolate expressing ermA gene by microdilution test; assay type: functional; how it was run: as §2
[39] = test system: Staphylococcus aureus; assay: Antibacterial activity against Staphylococcus aureus ATCC 29213 by microdilution test; assay type: functional; how it was run: as §2
[40] = test system: Escherichia coli; assay: Antibacterial activity against Escherichia coli M9209 clinical isolate expressing blaKPC-2 gene by microdilution test; assay type: functional; how it was run: as §1
[41] = test system: Escherichia coli; assay: Antibacterial activity against Escherichia coli PABC11 clinical isolate expressing blaCTX-M-2 gene by microdilution test; assay type: functional; how it was run: as §1
[42] = test system: Escherichia coli; assay: Antibacterial activity against Escherichia coli M7859 clinical isolate expressing blaCIT gene by microdilution test; assay type: functional; how it was run: as §1
[43] = test system: Escherichia coli; assay: Antibacterial activity against Escherichia coli ATCC 25922 by microdilution test; assay type: functional; how it was run: as §1
[44] = test system: Klebsiella pneumoniae; assay: Antibacterial activity against Klebsiella pneumoniae M9885 clinical isolate expressing blaKPC-2 gene by microdilution test; assay type: functional; how it was run: as §1
[45] = test system: Klebsiella pneumoniae; assay: Antibacterial activity against Klebsiella pneumoniae M13540 clinical isolate expressing blaKPC-2 gene by microdilution test; assay type: functional; how it was run: as §1
[46] = test system: Klebsiella pneumoniae; assay: Antibacterial activity against Klebsiella pneumoniae M1803 clinical isolate expressing blaPER-2, blaCTX-M-2, blaTEM-1, blaSHV and blaOXA-9 gene by microdilution test; assay type: functional; how it was run: as §1
[47] = test system: Klebsiella pneumoniae; assay: Antibacterial activity against Klebsiella pneumoniae M9375 clinical isolate expressing blaCTX-M-2, blaTEM-1 and blaSHV-1 gene by microdilution test; assay type: functional; how it was run: as §1
[48] = test system: Klebsiella pneumoniae; assay: Antibacterial activity against Klebsiella pneumoniae M9310 clinical isolate expressing blaCTX-M-2, blaTEM-1 and blaSHV-1 gene by microdilution test; assay type: functional; how it was run: as §1
[49] = test system: Klebsiella pneumoniae; assay: Antibacterial activity against Klebsiella pneumoniae M5825 clinical isolate expressing blaGES-3 and blaCTX-M-2 gene by microdilution test; assay type: functional; how it was run: as §1

## H-GLLKKWLKKWKEFKRIVGY-NH2
[1]
  MIC90: 64 µg/mL
[2]
  MIC90: 16 µg/mL
[3]
  MIC90: 8 µg/mL
[4]
  MIC90: 16 µg/mL
[5]
  MIC90: 32 µg/mL
[6]
  MIC90: 8 µg/mL
[7]
  MIC90: 4 µg/mL
[8]
  MIC90: 64 µg/mL
[9]
  MIC90: 64 µg/mL
[10]
  MIC90: 64 µg/mL
[11]
  MIC90: 64 µg/mL
[12]
  MIC90: 64 µg/mL
[13]
  MIC90: 64 µg/mL
[14]
  hemolysis: 39.8%
[15]
  MIC90: 8 µg/mL
[16]
  MIC90: 16 µg/mL
[17]
  MIC90: 16 µg/mL
[18]
  MIC90: 16 µg/mL
[19]
  MIC90: 128 µg/mL
[20]
  MIC90: 128 µg/mL
[21]
  MIC90: 128 µg/mL
[22]
  MIC90: 256 µg/mL
[23]
  MIC90: 128 µg/mL
[24]
  MIC90: 256 µg/mL
[25]
  MIC90: 16 µg/mL
[26]
  MIC90: 8 µg/mL
[27]
  MIC90: 8 µg/mL
[28]
  MIC90: 8 µg/mL
[29]
  MIC90: 8 µg/mL
[30]
  MIC90: 32 µg/mL
[31]
  MIC90: 16 µg/mL
[32]
  MIC90: 16 µg/mL
[33]
  MIC90: 16 µg/mL
[34]
  MIC90: 32 µg/mL
[35]
  MIC90: 128 µg/mL
[36]
  MIC90: 128 µg/mL
[37]
  MIC90: 64 µg/mL
[38]
  MIC90: 64 µg/mL
[39]
  MIC90: 64 µg/mL
[40]
  MIC90: 64 µg/mL
[41]
  MIC90: 32 µg/mL
[42]
  MIC90: 32 µg/mL
[43]
  MIC90: 32 µg/mL
[44]
  MIC90: 64 µg/mL
[45]
  MIC90: 16 µg/mL
[46]
  MIC90: 32 µg/mL
[47]
  MIC90: 64 µg/mL
[48]
  MIC90: 16 µg/mL
[49]
  MIC90: 8 µg/mL

## H-RIVQRIKKWLLKWKKLGY-NH2
[1]
  MIC90: 64 µg/mL
[2]
  MIC90: 256 µg/mL
[3]
  MIC90: 64 µg/mL
[4]
  MIC90: 64 µg/mL
[5]
  MIC90: 64 µg/mL
[6]
  MIC90: 64 µg/mL
[7]
  MIC90: 64 µg/mL
[8]
  MIC90: 64 µg/mL
[9]
  MIC90: 64 µg/mL
[10]
  MIC90: 64 µg/mL
[11]
  MIC90: 32 µg/mL
[12]
  MIC90: 64 µg/mL
[13]
  MIC90: 64 µg/mL
[14]
  hemolysis: 9.5%
[15]
  MIC90: 8 µg/mL
[16]
  MIC90: 8 µg/mL
[17]
  MIC90: 16 µg/mL
[18]
  MIC90: 16 µg/mL
[19]
  MIC90: 128 µg/mL
[20]
  MIC90: 128 µg/mL
[21]
  MIC90: 128 µg/mL
[22]
  MIC90: 256 µg/mL
[23]
  MIC90: 256 µg/mL
[24]
  MIC90: 256 µg/mL
[25]
  MIC90: 8 µg/mL
[26]
  MIC90: 8 µg/mL
[27]
  MIC90: 8 µg/mL
[28]
  MIC90: 8 µg/mL
[29]
  MIC90: 8 µg/mL
[30]
  MIC90: 8 µg/mL
[31]
  MIC90: 8 µg/mL
[32]
  MIC90: 8 µg/mL
[33]
  MIC90: 16 µg/mL
[34]
  MIC90: 32 µg/mL
[35]
  MIC90: 32 µg/mL
[36]
  MIC90: 64 µg/mL
[37]
  MIC90: 64 µg/mL
[38]
  MIC90: 32 µg/mL
[39]
  MIC90: 32 µg/mL
[40]
  MIC90: 128 µg/mL
[41]
  MIC90: 32 µg/mL
[42]
  MIC90: 16 µg/mL
[43]
  MIC90: 32 µg/mL
[44]
  MIC90: 32 µg/mL
[45]
  MIC90: 64 µg/mL
[46]
  MIC90: 64 µg/mL
[47]
  MIC90: 16 µg/mL
[48]
  MIC90: 32 µg/mL
[49]
  MIC90: 32 µg/mL
